Experiments:
[1] = target: Serine/threonine-protein kinase Sgk2 (Homo sapiens) (UniProt Q9HBY8); test: Binding affinity to wild-type human partial length SGK2 (L54 to C427 residues) expressed in mammalian expression system assessed as residual binding level at 1 uM by Kinomescan method relative to control
[2] = target: Casein kinase I isoform epsilon (Homo sapiens) (UniProt P49674); test: Binding affinity to wild-type human full length CSNK1E (M1 to K416 residues) expressed in bacterial expression system assessed as residual binding level at 1 uM by Kinomescan method relative to control
Casein kinase I isoform epsilon (Homo sapiens), sequence (P49674 whole entry, looked up, the tested form may be a part, canonical isoform): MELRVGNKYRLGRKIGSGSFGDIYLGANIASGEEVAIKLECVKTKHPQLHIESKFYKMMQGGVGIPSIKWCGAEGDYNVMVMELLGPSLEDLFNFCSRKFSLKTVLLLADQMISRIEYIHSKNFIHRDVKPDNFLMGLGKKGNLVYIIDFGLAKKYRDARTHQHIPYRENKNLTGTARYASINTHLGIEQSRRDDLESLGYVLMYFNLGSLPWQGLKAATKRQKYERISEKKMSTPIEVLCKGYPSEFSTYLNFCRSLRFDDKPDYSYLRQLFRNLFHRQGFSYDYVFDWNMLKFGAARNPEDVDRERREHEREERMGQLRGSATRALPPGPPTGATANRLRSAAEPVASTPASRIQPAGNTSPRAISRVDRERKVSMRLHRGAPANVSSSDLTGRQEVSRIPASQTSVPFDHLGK
Outline: (§1)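 Single-concentration (1 μM) competition-binding screen run by KINOMEscan against a panel of 468 purified kinases and mutants. The read-out is the relative binding activity of the test compound to each kinase.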

[3] = target: Mitogen-activated protein kinase 14 (Homo sapiens) (UniProt Q16539); test: Binding affinity to wild-type human full length p38-alpha (M1 to S360 residues) expressed in bacterial expression system assessed as residual binding level at 1 uM by Kinomescan method relative to control
Outline: (§2)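 Single-concentration KINOMEscan (DiscoverX) binding screen at 1 μM against a panel of 468 purified kinases and mutants. The read-out is binding relative to control.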

[4] = target: Serine/threonine-protein kinase RIO1 (Homo sapiens) (UniProt Q9BRS2); test: Binding affinity to wild-type human full length RIOK1 (M1 to K568 residues) expressed in bacterial expression system assessed as residual binding level at 1 uM by Kinomescan method relative to control; outline: as §2
[5] = target: Testis-specific serine/threonine-protein kinase 1 (Homo sapiens) (UniProt Q9BXA7); test: Binding affinity to wild-type human full length TSSK1B (M1 to Q367 residues) expressed in bacterial expression system assessed as residual binding level at 1 uM by Kinomescan method relative to control; outline: as §2
Testis-specific serine/threonine-protein kinase 1 (Homo sapiens), sequence (Q9BXA7 whole entry, the tested form may be a part): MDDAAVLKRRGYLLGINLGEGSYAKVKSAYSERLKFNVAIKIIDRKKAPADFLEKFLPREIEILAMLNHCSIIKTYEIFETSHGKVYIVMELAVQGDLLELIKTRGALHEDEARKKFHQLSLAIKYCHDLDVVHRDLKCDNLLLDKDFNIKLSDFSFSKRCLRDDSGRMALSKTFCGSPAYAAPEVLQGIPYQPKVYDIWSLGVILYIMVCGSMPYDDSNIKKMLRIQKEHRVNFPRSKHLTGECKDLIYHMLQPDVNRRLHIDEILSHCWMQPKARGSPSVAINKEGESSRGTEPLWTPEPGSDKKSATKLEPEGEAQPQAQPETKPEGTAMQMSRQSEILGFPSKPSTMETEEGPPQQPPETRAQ

[6] = target: cAMP-dependent protein kinase catalytic subunit PRKX (Homo sapiens) (UniProt P51817); test: Binding affinity to wild-type human partial length PRKX (M1 to F358 residues) expressed in bacterial expression system assessed as residual binding level at 1 uM by Kinomescan method relative to control
cAMP-dependent protein kinase catalytic subunit PRKX (Homo sapiens), sequence (P51817 whole entry, the tested form may be a part): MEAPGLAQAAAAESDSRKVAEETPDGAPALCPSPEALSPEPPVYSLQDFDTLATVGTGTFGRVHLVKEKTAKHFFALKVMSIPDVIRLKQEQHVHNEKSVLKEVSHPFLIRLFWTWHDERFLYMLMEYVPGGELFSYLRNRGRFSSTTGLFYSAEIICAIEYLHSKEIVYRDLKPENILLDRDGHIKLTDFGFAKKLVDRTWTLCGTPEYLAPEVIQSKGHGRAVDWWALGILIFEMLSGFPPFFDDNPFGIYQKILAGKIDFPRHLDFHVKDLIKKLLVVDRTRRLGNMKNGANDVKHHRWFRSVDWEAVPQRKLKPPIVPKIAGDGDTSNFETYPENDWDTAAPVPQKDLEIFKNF
Outline: (§3)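 KINOMEscan competition binding against a panel of 468 purified kinases/mutants, compound tested at 1 μM; readout is relative binding activity versus control.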

[7] = tested on: Phosphatidylinositol 4,5-bisphosphate 3-kinase catalytic subunit alpha isoform (Homo sapiens), P42336 [Q546K]; test: Binding affinity to human partial length PIK3CA Q546K mutant (R108 to N1068 residues) expressed in mammalian expression system assessed as residual binding level at 1 uM by Kinomescan method relative to control
Outline: (§4)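 Kinome-wide single-concentration binding screen (KINOMEscan) at 1 μM against a panel of 468 purified kinases and mutants. Read-out is relative binding of each kinase compared with control. Selectivity across the panel was summarised as an S(10) score.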

[8] = tested on: Leucine-rich repeat serine/threonine-protein kinase 2 (Homo sapiens), Q5S007 [G2019S]; test: Binding affinity to human partial length LRRK2 G2019S mutant (H970 to E2527 residues) expressed in mammalian expression system assessed as residual binding level at 1 uM by Kinomescan method relative to control; outline: as §4
[9] = target: Phosphorylase b kinase gamma catalytic chain, skeletal muscle/heart isoform (Homo sapiens) (UniProt Q16816); test: Binding affinity to wild-type human full length PHKG1 (M1 to Y387 residues) expressed in bacterial expression system assessed as residual binding level at 1 uM by Kinomescan method relative to control
Outline: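 KINOMEscan competition binding against 468 purified kinases/mutants, test compound at 1 µM; residual binding relative to control.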

Mus musculus = test: Toxicity in nu/nu mouse xenografted with human EOL-1 cells assessed as change in body weight at 25 to 100 mg/kg/day, ip; format: organism-based; settings: in vivo
Outline: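 Female nu/nu mice, 6 weeks old, implanted subcutaneously in the right flank with 5 million EOL-1 cells in PBS/Matrigel 1:1. At tumour size 200–400 mm³, mice randomised into groups of 6 and given daily IP doses of 25, 50 or 100 mg/kg in 0.5% methylcellulose/0.4% Tween80, or vehicle, for 14 days. Body weight measured daily and normalised to initial weight; mean ± SEM.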

[10] = target: Serine/threonine-protein kinase B-raf (Homo sapiens) (UniProt P15056); test: Binding affinity to wild-type human partial length BRAF (S429 to E741 residues) expressed in mammalian expression system assessed as residual binding level at 1 uM by Kinomescan method relative to control; outline: as §2
Serine/threonine-protein kinase B-raf (Homo sapiens), sequence (P15056 whole entry, the tested form may be a part): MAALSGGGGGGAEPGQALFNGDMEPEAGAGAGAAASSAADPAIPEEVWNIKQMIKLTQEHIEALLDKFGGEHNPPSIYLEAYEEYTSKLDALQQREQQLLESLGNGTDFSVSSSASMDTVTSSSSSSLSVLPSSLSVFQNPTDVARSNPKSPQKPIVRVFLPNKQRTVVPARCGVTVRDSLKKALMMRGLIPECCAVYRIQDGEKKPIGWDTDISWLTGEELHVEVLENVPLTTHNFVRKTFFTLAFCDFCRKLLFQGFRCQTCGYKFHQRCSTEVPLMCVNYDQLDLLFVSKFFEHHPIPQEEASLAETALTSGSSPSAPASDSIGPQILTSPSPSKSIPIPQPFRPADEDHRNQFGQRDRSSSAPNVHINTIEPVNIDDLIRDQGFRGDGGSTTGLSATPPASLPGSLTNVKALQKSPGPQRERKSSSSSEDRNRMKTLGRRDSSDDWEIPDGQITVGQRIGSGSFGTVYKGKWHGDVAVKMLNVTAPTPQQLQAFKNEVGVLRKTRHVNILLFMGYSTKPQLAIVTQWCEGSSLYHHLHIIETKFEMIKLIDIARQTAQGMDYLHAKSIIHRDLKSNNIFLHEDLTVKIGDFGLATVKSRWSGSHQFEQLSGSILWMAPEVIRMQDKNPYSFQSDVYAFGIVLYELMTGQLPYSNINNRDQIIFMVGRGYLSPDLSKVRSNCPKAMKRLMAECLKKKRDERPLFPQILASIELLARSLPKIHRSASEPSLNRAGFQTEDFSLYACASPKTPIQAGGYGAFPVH

[11] = target: Ephrin type-B receptor 1 (Homo sapiens) (UniProt P54762); test: Binding affinity to wild-type human partial length EPHB1 (P589 to T911 residues) expressed in bacterial expression system assessed as residual binding level at 1 uM by Kinomescan method relative to control
Ephrin type-B receptor 1 (Homo sapiens), sequence (P54762 whole entry, the tested form may be a part): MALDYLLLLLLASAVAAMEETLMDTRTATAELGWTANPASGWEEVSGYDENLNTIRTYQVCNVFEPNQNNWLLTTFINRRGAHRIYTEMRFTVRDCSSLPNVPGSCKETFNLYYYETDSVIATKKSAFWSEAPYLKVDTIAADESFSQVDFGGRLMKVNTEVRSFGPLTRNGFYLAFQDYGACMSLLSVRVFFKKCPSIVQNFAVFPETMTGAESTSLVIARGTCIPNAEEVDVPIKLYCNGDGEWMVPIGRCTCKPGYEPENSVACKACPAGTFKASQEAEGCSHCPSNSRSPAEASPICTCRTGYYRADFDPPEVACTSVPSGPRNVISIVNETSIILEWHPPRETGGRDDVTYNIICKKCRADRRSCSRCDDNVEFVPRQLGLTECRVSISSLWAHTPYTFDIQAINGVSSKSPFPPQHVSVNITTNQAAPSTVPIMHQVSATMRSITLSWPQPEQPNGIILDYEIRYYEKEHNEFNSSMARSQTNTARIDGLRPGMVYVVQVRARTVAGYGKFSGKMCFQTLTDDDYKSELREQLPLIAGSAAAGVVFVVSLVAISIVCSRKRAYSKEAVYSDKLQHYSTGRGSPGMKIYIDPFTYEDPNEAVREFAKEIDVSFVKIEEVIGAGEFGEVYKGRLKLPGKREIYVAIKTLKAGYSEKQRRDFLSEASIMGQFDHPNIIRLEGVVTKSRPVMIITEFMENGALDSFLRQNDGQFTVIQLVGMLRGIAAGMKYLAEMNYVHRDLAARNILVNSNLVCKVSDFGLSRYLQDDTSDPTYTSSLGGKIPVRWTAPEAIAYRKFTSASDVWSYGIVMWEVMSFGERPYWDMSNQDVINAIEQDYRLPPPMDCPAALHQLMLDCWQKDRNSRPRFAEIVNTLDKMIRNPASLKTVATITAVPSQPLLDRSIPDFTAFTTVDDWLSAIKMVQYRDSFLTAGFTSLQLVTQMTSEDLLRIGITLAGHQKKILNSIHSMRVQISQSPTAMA

[12] = target: Tyrosine-protein kinase Fer (Homo sapiens) (UniProt P16591); test: Binding affinity to wild-type human partial length FER (S542 to T822 residues) expressed in bacterial expression system assessed as residual binding level at 1 uM by Kinomescan method relative to control
Tyrosine-protein kinase Fer (Homo sapiens), sequence (P16591 whole entry, looked up, the tested form may be a part): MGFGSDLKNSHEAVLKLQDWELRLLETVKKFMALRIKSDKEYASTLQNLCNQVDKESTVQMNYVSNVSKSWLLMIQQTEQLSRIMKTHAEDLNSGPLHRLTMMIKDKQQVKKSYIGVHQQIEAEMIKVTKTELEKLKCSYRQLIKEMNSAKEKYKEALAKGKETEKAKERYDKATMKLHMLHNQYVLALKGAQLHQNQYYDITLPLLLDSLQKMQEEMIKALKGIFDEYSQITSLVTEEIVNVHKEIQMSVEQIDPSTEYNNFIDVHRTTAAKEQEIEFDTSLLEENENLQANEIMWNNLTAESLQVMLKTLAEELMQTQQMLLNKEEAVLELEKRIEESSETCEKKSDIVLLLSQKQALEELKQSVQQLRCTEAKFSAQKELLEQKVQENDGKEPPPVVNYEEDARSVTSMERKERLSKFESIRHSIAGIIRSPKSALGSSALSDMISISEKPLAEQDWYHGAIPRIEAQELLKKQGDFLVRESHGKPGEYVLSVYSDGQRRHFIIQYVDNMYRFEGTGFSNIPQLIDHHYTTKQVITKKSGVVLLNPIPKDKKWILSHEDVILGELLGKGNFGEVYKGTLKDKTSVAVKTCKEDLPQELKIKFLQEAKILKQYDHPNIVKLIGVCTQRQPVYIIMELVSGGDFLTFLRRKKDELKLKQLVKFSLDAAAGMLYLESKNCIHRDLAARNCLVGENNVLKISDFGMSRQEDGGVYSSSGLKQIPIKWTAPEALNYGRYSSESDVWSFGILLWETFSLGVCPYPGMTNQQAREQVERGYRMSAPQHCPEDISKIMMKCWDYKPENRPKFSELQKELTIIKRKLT

[13] = target: Serine/threonine-protein kinase MRCK alpha (Homo sapiens) (UniProt Q5VT25); test: Binding affinity to wild-type human partial length MRCKA (L57 to V418 residues) expressed in bacterial expression system assessed as residual binding level at 1 uM by Kinomescan method relative to control
Outline: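 Kinome-wide competition binding screen against a panel of 468 purified kinases/mutants, with the test compound at a single concentration of 1 μM. Read-out is the relative binding activity of each kinase in the presence of compound.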

[14] = target: Serine/threonine-protein kinase PLK4 (Homo sapiens) (UniProt O00444); test: Binding affinity to wild-type human partial length PLK4 (M1 to S273 residues) expressed in mammalian expression system assessed as residual binding level at 1 uM by Kinomescan method relative to control
[15] = target: Cyclin-dependent kinase 2 (Homo sapiens) (UniProt P24941); test: Binding affinity to wild-type human full length CDK2 (M1 to L298 residues) expressed in bacterial expression system assessed as residual binding level at 1 uM by Kinomescan method relative to control; outline: as §1
[16] = target: Serine/threonine-protein kinase Nek11 (Homo sapiens) (UniProt Q8NG66); test: Binding affinity to wild-type human partial length NEK11 (M1 to E313 residues) expressed in mammalian expression system assessed as residual binding level at 1 uM by Kinomescan method relative to control
Serine/threonine-protein kinase Nek11 (Homo sapiens), sequence (Q8NG66 whole entry, the tested form may be a part, canonical isoform): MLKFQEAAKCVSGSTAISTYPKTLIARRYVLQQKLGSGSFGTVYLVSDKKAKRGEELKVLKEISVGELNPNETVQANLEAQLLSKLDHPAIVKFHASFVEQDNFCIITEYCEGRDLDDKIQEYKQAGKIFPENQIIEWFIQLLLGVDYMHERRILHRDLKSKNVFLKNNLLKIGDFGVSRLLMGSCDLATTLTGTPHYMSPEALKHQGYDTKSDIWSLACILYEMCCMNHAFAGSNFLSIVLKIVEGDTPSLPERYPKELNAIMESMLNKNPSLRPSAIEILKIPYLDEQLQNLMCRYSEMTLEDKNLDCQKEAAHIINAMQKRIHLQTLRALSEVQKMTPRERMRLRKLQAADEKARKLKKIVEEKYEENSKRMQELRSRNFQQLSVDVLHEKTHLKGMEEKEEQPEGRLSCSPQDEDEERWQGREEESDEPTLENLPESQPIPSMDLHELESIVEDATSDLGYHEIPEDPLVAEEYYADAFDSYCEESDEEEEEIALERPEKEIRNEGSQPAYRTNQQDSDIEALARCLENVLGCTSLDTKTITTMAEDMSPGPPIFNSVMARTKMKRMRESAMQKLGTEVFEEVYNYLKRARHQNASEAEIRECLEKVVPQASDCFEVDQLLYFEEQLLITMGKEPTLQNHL

[17] = target: Phosphatidylinositol 4,5-bisphosphate 3-kinase catalytic subunit gamma isoform (Homo sapiens) (UniProt P48736); test: Binding affinity to wild-type human partial length PIK3CG (S144 to A1102 residues) expressed in mammalian expression system assessed as residual binding level at 1 uM by Kinomescan method relative to control
[18] = target: Phosphorylase b kinase gamma catalytic chain, liver/testis isoform (Homo sapiens) (UniProt P15735); test: Binding affinity to wild-type human partial length PHKG2 (M1 to W300 residues) expressed in bacterial expression system assessed as residual binding level at 1 uM by Kinomescan method relative to control; outline: as §3

Serine/threonine-protein kinase Sgk2 (Homo sapiens), sequence (Q9HBY8 whole entry, the tested form may be a part, canonical isoform): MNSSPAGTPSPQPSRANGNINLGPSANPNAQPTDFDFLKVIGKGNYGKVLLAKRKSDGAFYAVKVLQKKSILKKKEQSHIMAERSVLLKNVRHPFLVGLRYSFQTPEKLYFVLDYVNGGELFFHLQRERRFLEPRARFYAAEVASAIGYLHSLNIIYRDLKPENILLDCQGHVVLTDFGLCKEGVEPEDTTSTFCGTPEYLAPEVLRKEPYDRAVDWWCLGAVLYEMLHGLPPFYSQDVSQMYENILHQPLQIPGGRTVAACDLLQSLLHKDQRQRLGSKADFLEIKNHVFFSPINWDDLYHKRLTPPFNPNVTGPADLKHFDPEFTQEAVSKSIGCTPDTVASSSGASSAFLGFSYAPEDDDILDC

Compound: Cc1ccc(NC(=O)c2ccc(CN(CCN(C)C)C(=O)c3cccnc3)cc2)cc1Nc1nccc(-c2cccnc2)n1
- Activity [1]: 100%
- Activity [2]: 97%
- Activity [3]: 99%
- Activity [4]: 100%
- Activity [5]: 99%
- Activity [6]: 92%
- Activity [7]: 90%
- Activity [8]: 59%
- Activity [9]: 94%
- Activity (Mus musculus): Toxic
- Activity [10]: 88%
- Activity [11]: 100%
- Activity [12]: 100%
- Activity [13]: 80%
- Activity [14]: 88%
- Activity [15]: 95%
- Activity [16]: 100%
- Activity [17]: 99%
- Activity [18]: 89%

— ChEMBL document CHEMBL4229344 (Eur J Med Chem, 2018)
